Experimental findings from PubChem BioAssay AID1448 (The Scripps Research Institute Molecular Screening Center, 2008) are described below.

The whole screen tested about 220,000 compounds, of which about 630 (0.29%) were called active. This is one part of a sample in which actives are shown more often than they occur. Unmarked numbers belong to inactive results.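 Rule for the calls: active = activation above its plate's cutoff, the mean activation of the plate's test wells plus 3 SD (cut at about 12% in these data); inactive = the rest.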

Mucolipin-3 (Homo sapiens), sequence (Q8TDD5 whole entry, looked up): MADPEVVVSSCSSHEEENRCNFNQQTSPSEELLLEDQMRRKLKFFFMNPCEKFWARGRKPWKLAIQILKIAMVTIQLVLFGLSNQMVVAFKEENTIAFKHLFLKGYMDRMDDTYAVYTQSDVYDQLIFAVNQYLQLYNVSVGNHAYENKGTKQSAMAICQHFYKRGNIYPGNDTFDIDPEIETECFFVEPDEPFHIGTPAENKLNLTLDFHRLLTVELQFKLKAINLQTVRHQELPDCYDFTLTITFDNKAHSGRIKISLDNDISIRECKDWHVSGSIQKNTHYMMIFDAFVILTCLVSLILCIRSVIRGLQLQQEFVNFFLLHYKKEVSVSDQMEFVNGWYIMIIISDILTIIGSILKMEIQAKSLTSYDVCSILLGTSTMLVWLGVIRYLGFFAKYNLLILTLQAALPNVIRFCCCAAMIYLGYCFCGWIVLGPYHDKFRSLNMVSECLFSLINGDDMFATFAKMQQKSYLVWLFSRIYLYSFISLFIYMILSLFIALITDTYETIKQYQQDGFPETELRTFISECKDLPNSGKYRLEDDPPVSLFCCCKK

This assay concerns the target Mucolipin-3 (Homo sapiens) (UniProt Q8TDD5). Briefly: activators of mucolipin-3 cation channel – cell-based, HEK293 TRPML3-YFP, Fluo-8 calcium fluorescence, 3 µM, primary screen (AID 1448).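 Note: 0% = DMSO only wells and 100% = carbachol wells.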 The note with it: at 3 µM, active compounds read high, 100% = the carbachol control signal. The procedure, abridged:
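Material: HEK293 cells stably carrying human TRPML3-YFP; compound dosing: single dose, 3 µM final nominal compound, 0.3% DMSO final; incubation: 1-h 37 °C dye load, 5-s basal, 120-s post-compound reads; technique: Fluo-8 intracellular calcium fluorescence, excitation 470-495 nm, emission 515-575 nm; read-out basis: percent activation from peak-to-basal fluorescence ratio, scaled between DMSO and carbachol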
Regarding `CCN1CCN(c2nc(Nc3cccc(F)c3)nc(N)c2[N+](=O)[O-])CC1`, the activation is 0.34%.

With `CC(C)N(C(=O)CSc1nc(COc2ccccc2)nc2ccccc12)C(C)C`, the activation was -1.84%.

For the compound `COc1cc(/C=C(\C#N)c2nc3c(s2)CC(C)CC3)ccc1O` (stereo unspecified), the activation is 12.4% (active).

On to `COc1ccc(/C=N/NC(=O)C(C)N(c2ccc(OC)cc2)S(C)(=O)=O)cc1` (stereo unspecified), for which the activation was 0.53%.

Regarding `Cc1nn(CC(=O)Nc2ccc3c(c2)OCO3)c(C)c1[N+](=O)[O-]`, the activation was -0.67%.

For `Cc1cc(NC(=O)CCC(=O)N(CC(=O)NCC2CCCO2)c2ccccc2C)no1` (stereo unspecified), the activation is -0.47%.

Turning to `O=S(=O)(c1cccc2nonc12)N1CCN(c2cccc(Cl)c2)CC1`, the activation was 0.52%.

Consider `N#C/C(=C/c1ccc(-c2ccccc2[N+](=O)[O-])o1)C(=O)NCCN1CCCCC1`, for which the activation was -0.32%.

On to `Cc1cc2c(cc1C)N(C(=O)CN1C(=O)c3ccccc3C1=O)C(C)(C)c1ssc(=S)c1-2`, for which the activation was 81.4% (active).

Consider `O=C(NNC(=S)NCc1ccco1)C(c1ccccc1)c1ccccc1`, for which the activation is 0.93%.

As for `CCCCN(CCCC)CC(O)Cn1c2ccccc2c(=O)c2ccccc21` (stereo unspecified), the activation was 0.31%.

For the compound `CN(C)c1ccnc2sc(C(=O)c3ccccc3)c(N)c12`, the activation was -0.55%.

Regarding `COCCNc1nc2nonc2nc1N1CCCC1c1nccs1` (stereo unspecified), the activation is 0.19%.

For the compound `C=C(C)Cn1c(C)cc(C)c(S(=O)(=O)c2ccccc2C)c1=O`, the activation was 42% (active).

Consider `CC1=NN(Cc2ccccc2)C(=O)/C1=C/c1ccc(N(C)C)cc1`, for which the activation was -2.14%.

Turning to `Cc1cccc(C)c1N1CCN(S(=O)(=O)N2CCCCC2)CC1`, the activation was 57.5% (active).

Turning to `CCOc1ccc(Br)cc1S(=O)(=O)Nc1ccc(C(=O)OC(C)C(=O)N(C)c2ccccc2)cc1` (stereo unspecified), the activation was 0.82%.

Consider `COc1ccc(N(CCC#N)S(=O)(=O)c2ccc(Cl)cc2)cc1`, for which the activation is 11.9% (active).

As to `CCc1c(C)nc2c(-c3ccccc3)c(C)nn2c1Nc1ccc(NC(C)=O)cc1`, the activation is -0.72%.

With `Cn1cccc1/C=N/NC(=O)c1ccc(OC(F)(F)C(F)F)cc1`, the activation is 0.29%.

Turning to `NC(=O)c1ccc(NC(=O)COC(=O)c2c3c(nc4ccccc24)/C(=C\c2ccc4c(c2)OCO4)CCC3)cc1`, the activation was 29.2% (active).

Consider `CCn1c(CSc2nc(C)cc(C)n2)nnc1SCC(N)=O`, for which the activation is 0.87%.

Turning to `O=C(Nc1ccc(N2CCN(C(=O)c3ccccc3)CC2)c(Cl)c1)c1ncn[nH]1`, the activation is -0.11%.

With `S=c1nc(C23CC4CC(CC(C4)C2)C3)nc2sccn12`, the activation was 0.26%.

For the compound `O=c1[nH]c2c(c(=O)n1Cc1ccccc1)CCC2`, the activation was 0.43%.

Regarding `CN(Cc1cc2cc(F)ccc2[nH]1)Cc1nc(-c2cnccn2)no1`, the activation was 0.76%.

As for `O=C(Cc1c(F)cccc1Cl)Nc1ncc([N+](=O)[O-])s1`, the activation was 10.9%.

With `CCN(C(=O)Cc1nc(N)n[nH]1)C1(C(=O)Nc2ccccc2)CCCCC1`, the activation is -0.28%.

As to `COc1cc(OC)cc(C(=O)N[C@H](C(=O)Nc2nc3ccccc3[nH]2)C(C)C)c1`, the activation is 0.87%.

For the compound `COC(=O)C1=C(C)N(c2ccc(Br)cc2)C(=O)/C1=C\c1ccco1`, the activation is 0.24%.

Consider `Cc1sc2nc(CC(N)=O)[nH]c(=O)c2c1-c1ccccc1`, for which the activation is 0.25%.

In the case of `CCCc1nnc(SCC(=O)N2C(C)CCCC2C)n1CC` (stereo unspecified), the activation was 20.2% (active).

In the case of `CCOc1ccc(S(=O)(=O)N2CCCCCC2)c2ccccc12`, the activation is 101% (active).

Regarding `C=CCNC(=O)COC(=O)CNC(=O)c1cc(Cl)cc([N+](=O)[O-])c1`, the activation is 0.51%.

As to `CCOC(=O)C1=C(NC(=S)NC(=O)c2ccccc2)c2ccccc2CC1(C)C`, the activation is 43.3% (active).

`CC1(C)CCCC2=C1CC1C(=O)N(c3ccccc3)C(=O)C1C2` (stereo unspecified): the activation was 22.9% (active).

With `COc1cc(OC)c(-n2cc(-c3ccc(Cl)cc3)[nH]c2=O)cc1Cl`, the activation is 12.1% (active).

As to `COc1cc(NC(=O)c2cccnc2SC)cc(OC)c1`, the activation was -0.28%.

With `COc1ccc(OCCCn2cccc2/C=C2/C(=N)N3OC(C)=CC3=NC2=O)cc1`, the activation is 1.97%.

For `COc1ccc(NC(=O)Cn2c(=O)n(Cc3ccco3)c(=O)c3ccccc32)cc1`, the activation is 0.61%.

Regarding `O=C(O)CCC(=O)Nc1nc2ccc([N+](=O)[O-])cc2s1`, the activation was 0.5%.

As for `Cc1cc(C)nc(/N=C2\NC(=O)CC(C(=O)O)N2c2ccc(Cl)cc2Cl)n1` (stereo unspecified), the activation is 0.53%.

Regarding `CCOc1ccc(Br)cc1S(=O)(=O)N1CCC(C(=O)O)CC1`, the activation was 1.07%.

Consider `CC(/C=C/c1ccco1)=N/NC(=O)C1COc2ccccc2O1` (stereo unspecified), for which the activation is 1.2%.

For `CC(C)CNC(=O)C(=O)Nc1ccc(N(C)C)cc1`, the activation is 1.3%.

As to `COc1ccc(NS(=O)(=O)c2ccc(Oc3c(C#N)cccc3C#N)cc2)cc1`, the activation is 4.31%.

In the case of `O=C(NC(Nc1nc2ccc([N+](=O)[O-])cc2s1)(C(F)(F)F)C(F)(F)F)c1ccccc1`, the activation is 13% (active).

Regarding `O=C(COC(=O)CC1CC2CCC1C2)NC(=O)NC1CCCC1` (stereo unspecified), the activation is 0%.

Regarding `CC(NC(=O)COC(=O)C1CCN(S(=O)(=O)c2ccccc2C(F)(F)F)CC1)c1ccccc1` (stereo unspecified), the activation was -0.74%.

For `O=C(NCCc1c[nH]c2ccccc12)C(=O)NCC1CCCO1` (stereo unspecified), the activation is 0.08%.

For `O=C(NCCN1C(=O)S/C(=C\c2cccnc2)C1=O)c1ccc(S(=O)(=O)N2CCCC2)cc1`, the activation is -0.11%.

In the case of `O=C(CSc1nnc(-c2ccccc2)o1)N1CCOCC1`, the activation was 0.92%.

As to `O=C(CN1CCN(C(=S)NC2CCCC2)CC1)Nc1ccc(Oc2ccccc2)cc1`, the activation was 3.02%.

For `Cc1ccc(OCC(=O)Nc2ccccc2Sc2ccc(Cl)cc2)c([N+](=O)[O-])n1`, the activation is 0.1%.

With `O=C(NCc1cccnc1)C(=O)Nc1nc(-c2ccccc2)cs1`, the activation was 0.51%.

Turning to `CCCC(=O)Nc1cccc(NC(=S)NC(=O)C(C)Oc2ccc(Cl)cc2Cl)c1` (stereo unspecified), the activation is 0.1%.

`Cc1ccccc1-n1nc(C)c2c1N=C1C(Cl)=CC(Cl)=CN1C2c1ccc(C(=O)O)cc1` (stereo unspecified): the activation is 0.62%.

On to `COc1ccc(N=C(C)c2sc3ccccc3c2O)cc1`, for which the activation was 2.16%.

As to `CC1=CC2=NC(=O)/C(=C/c3coc4ccccc4c3=O)C(=N)N2O1`, the activation was 18.6% (active).

Consider `CC(NC(=O)COC(=O)c1ccc2c(c1)OCO2)c1ccccc1` (stereo unspecified), for which the activation is -0.07%.

On to `COc1cc(OC)c(-n2c(C)cc(C=O)c2C)cc1Cl`, for which the activation is -0.32%.

Consider `Cc1ccc(C(=O)N2CCN(S(=O)(=O)N3CCOCC3)CC2)cc1`, for which the activation was 0.24%.

As to `Cc1ccc(CN(C)CC(=O)Nc2cccc([N+](=O)[O-])c2)o1`, the activation was -0.52%.

Turning to `CC(C)c1c(O)nc(SCCOc2ccc(Cl)cc2)[nH]c1=O`, the activation is 0.56%.

`O=C(c1cccc(F)c1)N1CCN(c2ccc([N+](=O)[O-])c3cccnc23)CC1`: the activation is 0.25%.

As to `COCCNc1cc(NCCOC)c([N+](=O)[O-])cc1[N+](=O)[O-]`, the activation is 0.69%.

With `COc1ccc(Br)cc1CN(C)CC(=O)Nc1cc(Cl)cc(Cl)c1`, the activation was 0.63%.

With `COc1ccc(OC)c(NC(=S)N2CCc3ccccc3C2)c1`, the activation was -0.32%.

Consider `COCc1cc(=O)[nH]c(SC)n1`, for which the activation was 0.74%.

In the case of `CC(=O)OC(C)C[N+](C)(C)C` (stereo unspecified), the activation was 78.4% (active).

For the compound `Cc1[nH]n(-c2ccccc2)c(=O)c1N=Nc1ccccc1C(=O)N1CCCCC1`, the activation was 0.09%.

Consider `O=C(CSc1nnc2ccc(-c3ccncc3)nn12)N1CCCCC1`, for which the activation is -0.71%.

In the case of `CC(=O)Oc1ccccc1C(=O)Nc1ncc([N+](=O)[O-])s1`, the activation is 16.7% (active).

In the case of `COc1ccc(N2C(=O)c3cccc4cccc(c34)C2=O)nn1`, the activation is -0.51%.

In the case of `CC(C)(C)OC(=O)N1CCC(NC(=O)c2[nH]cnc2C(=O)N[C@@H](Cc2ccccc2)C(=O)OCc2ccccc2)CC1`, the activation was 0.25%.

For `COc1cc2nc(CN(C)Cc3ccc(F)cc3)[nH]c(=O)c2cc1OC`, the activation is 0.67%.

For the compound `CCC(C)NC(=O)c1ccc(N2CCC3(CC2)OCCO3)c([N+](=O)[O-])c1` (stereo unspecified), the activation was -0.07%.

Regarding `O=S(=O)(c1ccc(NC(=S)NN=C(C2CC2)C2CC2)cc1)N1CCOCC1`, the activation was 0.74%.

In the case of `CC(C)C(=O)Nc1cccc(NC(=S)NC(=O)C(c2ccccc2)c2ccccc2)c1`, the activation was 1.07%.

In the case of `Nc1c(C(=O)c2cccs2)sc2nsc(SCCN3CCCCC3)c12`, the activation was 23.1% (active).

`O=C(Nc1ccc(S(=O)(=O)Nc2nccs2)cc1)c1cc(-c2ccncc2)nc2ccccc12`: the activation was 0.93%.

In the case of `c1ccc2c(CSCc3nc4ccccc4[nH]3)cccc2c1`, the activation was 0.61%.

On to `Cc1ccc(F)cc1NC(=O)N1CCCN(c2ccc(C(F)(F)F)cn2)CC1`, for which the activation was 2.2%.

As to `COC(=O)c1ccccc1N=Nc1c(C)[nH][nH]c1=O`, the activation was 0.25%.

Take `CCN(CC)c1ccc2cc(C(=O)O)c(=O)oc2c1`: the activation is 0.92%.

Take `O=C(c1nnc(-c2ccc(Cl)cc2)o1)C1CCCC1`: the activation is 0.06%.

Regarding `COc1ccccc1Cn1c(C)nnc1-c1cnn(C)c1N`, the activation was -0.66%.

Consider `CN(C)CCNC(CC(=O)Nc1ccc(Cl)c(Cl)c1)C(=O)O` (stereo unspecified), for which the activation was -0.13%.

In the case of `COc1ccc(C2(CNC(=O)C(c3ccccc3)c3ccccc3)CCOCC2)cc1OC`, the activation was 0%.

As to `O=S(=O)(Nc1cc(S(=O)(=O)N2CCOCC2)ccc1N1CCCC1)c1cccs1`, the activation was -0.45%.

`NS(=O)(=O)c1ccc(NC(=O)COC(=O)c2c3c(nc4ccccc24)/C(=C\c2ccc4c(c2)OCO4)CCC3)cc1`: the activation was 24% (active).

Turning to `CC(C)n1c(CN2CCN(Cc3ccccc3)CC2)nc2ccccc21`, the activation is 0.13%.

In the case of `COc1ccc(-c2cn(-c3ccc(OC)cc3)c(=S)[nH]2)cc1`, the activation is 0.32%.

On to `COc1ccc(C(=O)NC(=S)NNC(=O)c2c(-c3ccccc3)noc2C)cc1`, for which the activation is 31.2% (active).

In the case of `CCN1/C(=C/C(=S)Nc2ccccc2)Sc2ccccc21`, the activation was -0.23%.

Turning to `COc1ccc(C(=O)N/N=c2\oc3ccccc3cc2C(N)=O)cc1`, the activation is 0.85%.
